From ChEMBL document CHEMBL1154309, “Cytotoxic diterpenoids from Croton argyrophylloides” (J Nat Prod, 2009)

Tests used:
MDA-MB-435 = test: Cytotoxicity against human MDA-MB-435 cells after 69 hrs by MTT assay; format: functional, cell-based; settings: MDA-MB-435, 69 h
Procedure, shortened: (§1)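 Tumor lines from NCI, kept in RPMI 1640 with 10% FBS, 2 mM glutamine, penicillin/streptomycin, 37 °C, 5% CO2. Seeded at 0.7 × 10^5 cells/well (adherent) or 0.3 × 10^6 cells/well (suspension). Compounds at 0.078-5 µg/mL in DMSO (final below 0.1%), 69 h, then MTT 0.5 mg/mL for 3 h. Formazan dissolved in DMSO, A595. Triplicates; IC50 by nonlinear regression.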

HL-60 = test: Cytotoxicity against human HL60 cells after 69 hrs by MTT assay; format: functional, cell-based; settings: HL-60, 69 h; procedure, shortened: as §1
PBMC = test: Cytotoxicity against human PBMC after 72 hrs by alamar blue assay; format: cell-based
Procedure, shortened: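 PBMC isolated from heparinized blood of healthy nonsmoking donors by Ficoll-Hypaque gradient. Cells at 3 × 10^5 cells/mL in RPMI 1640 with 20% FBS, 37 °C, 5% CO2, phytohemagglutinin 3% added at the start. Compounds added after 24 h at 0.078-5 µg/mL in DMSO (final below 0.1%), exposure 72 h. Alamar Blue added for the last 24 h; absorbance read at 570 and 595 nm, expressed as % reduced versus control.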

HCT-8 = test: Cytotoxicity against human HCT8 cells after 69 hrs by MTT assay; format: functional, cell-based; settings: HCT-8, 69 h; procedure, shortened: as §1
[1] = Hemolytic activity in mouse erythrocytes at 200 ug/ml after 1 hr by spectrophotometer; format: ADME, cell-based; settings: erythrocyte
Procedure, shortened: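 Mouse erythrocytes as a 2% suspension in 0.85% NaCl with 10 mM CaCl2. Compounds tested at 0.78-200 µg/mL; 1% DMSO served as negative control and 0.2% Triton X-100 set 100% hemolysis. After 1 h at room temperature and centrifugation, released hemoglobin in the supernatant measured at 540 nm absorbance.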

SF-295 = test: Cytotoxicity against human SF295 cells after 69 hrs by MTT assay; format: functional, cell-based; settings: SF-295, 69 h; procedure, shortened: as §1

Row | Compound | IC50 (MDA-MB-435) [µM] | IC50 (HL-60) [µM] | IC50 (PBMC) [µM] | IC50 (HCT-8) [µM] | Activity [1] | IC50 (SF-295) [µM]
1 | C=C1C(=O)[C@@]23CC[C@H]4[C@@](C)(CCC[C@]4(C)C(=O)O)[C@@H]2CC[C@@H]1C3 | 4.2 | 2 | > 10 | 1.5 | Not Active | 3.7
2 | C=C1C(=O)O[C@@]23CC[C@H]4[C@@](C)(CCC[C@]4(C)C(=O)O)[C@@H]2CC[C@@H]1C3 (relative stereo) | > 10 | 8.2 | > 10 | 5.2 | Not Active | > 10
3 | C=C(C(=O)OC)C1C[C@H](OC(C)=O)C2=C(CC[C@@H]3[C@@](C)(C(=O)OC)C(=O)CC[C@@]23C)[C@@H]1OC(C)=O (relative stereo) [ABIETANE] | > 10 | > 10 | > 10 | > 10 | Not Active | > 10
4 | COc1cccc2c1C(=O)c1c(O)c3c(c(O)c1C2=O)C[C@@](O)(C(=O)CO)C[C@@H]3O[C@H]1C[C@H](N)[C@H](O)[C@H](C)O1 [DOXORUBICIN] | 1.67 | 0.05 | 0.5 | 0.09 |  | 0.37
